Residue numbers refer to the chain shown, from its start.
Tests used:
CaMKIIα WT hub [1] = biological target: T1, CaMKIIα WT hub (Homo sapiens, UniProt Q9UQM7); assay: Thermal shift assay; type: binding; conditions: for maximum ∆Tm: DSF, mean ± SEM, n = 3
T1 sequence (Q9UQM7 345-475): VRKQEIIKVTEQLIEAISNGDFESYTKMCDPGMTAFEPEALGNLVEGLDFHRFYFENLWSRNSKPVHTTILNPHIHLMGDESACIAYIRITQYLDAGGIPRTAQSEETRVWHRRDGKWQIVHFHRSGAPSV

CaMKIIα W403L hub [2] = biological target: T2, CaMKIIα W403L hub (Homo sapiens, UniProt Q9UQM7, W403L); assay: Thermal shift assay; type: binding; conditions: DSF, mean ± SEM, n = 3
T2 sequence (Q9UQM7 345-475 W403L): T1 sequence (Q9UQM7 345-475) with W59L

CaMKIIα holoenzyme = CaMKIIα holoenzyme (Homo sapiens, UniProt Q9UQM7); assay: ADP-Glo kinase assay, syntide-2 phosphorylation; type: biochemical; conditions: sub-maximal (30 nM) CaM; concentrations up to 5–10 mM
CaMKIIα WT hub [3] = biological target: T1, CaMKIIα WT hub; assay: Small-angle X-ray scattering, CaMKIIα WT hub; conditions: CaMKIIα WT hub 1.2–3.9 mg/mL; PIPA 200 μM, HOCPCA 1000 μM, 5-HDC 100 μM
CaMKIIα WT hub [4] = biological target: T1, CaMKIIα WT hub; assay: Surface plasmon resonance, immobilized CaMKIIα WT hub; type: binding
How it was run: (§1)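 SPR at 25°C. Purified hub (WT or W403L) was amine-coupled to the sensor in 20 mM NaAc, pH 5. Test compound was injected as twofold dilutions in MES running buffer (20 mM MES, 150 mM NaCl, 1 mM DTT, pH 6), with blank and reference-surface subtraction. Equilibrium responses versus concentration were fitted to a 1:1 Langmuir isotherm for KD. Independent experiments: WT n = 3, W403L n = 2.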

CaMKIIα W403L hub [5] = biological target: T2, CaMKIIα W403L hub; assay: Surface plasmon resonance, immobilized CaMKIIα W403L hub; type: binding
How it was run: as §1

CaMKIIα 6x hub [6] = biological target: T3, CaMKIIα 6x hub (Homo sapiens, UniProt Q9UQM7, E355Q/F467M/I414M/I464H/T354N/T412N); assay: Intrinsic tryptophan fluorescence assay; type: binding; conditions: pIC50, quenching of intrinsic tryptophan fluorescence, purified CaMKIIα 6x hub
T3 sequence (Q9UQM7 345-475 T354N/E355Q/T412N/I414M/I464H/F467M): T1 sequence (Q9UQM7 345-475) with T10N, E11Q, T68N, I70M, I120H, F123M
How it was run: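 Purified human CaMKIIα 6x hub (residues 345–475 with six stabilising mutations). Intrinsic Trp fluorescence was read at 25°C across a test compound series (e.g. 0.43–12.1 μM). Signals were background-corrected for compound in buffer, then normalised between hub alone and the high-concentration plateau. IC50 came from a variable-slope log(inhibitor)-response fit of pooled data, n = 3.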

CaMKIIα W403L hub [7] = biological target: T2, CaMKIIα W403L hub; assay: Small-angle X-ray scattering, CaMKIIα W403L hub; conditions: CaMKIIα W403L hub 6.8 mg/mL, PIPA 200 μM
How it was run: (§2)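 SAXS. Purified hub constructs were buffer-exchanged by spin desalting into 20 mM MES, 150 mM NaCl, 1 mM DTT, pH 6.0, with or without 200 μM test compound, and measured as dilution series of 1–7 mg/mL protein at 20–22°C. Frames were radially averaged, buffer-subtracted and merged, scaled by concentration. Curves were fitted with dodecamer, tetradecamer, mixed or stacked-dodecamer models.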

CaMKIIα 6x hub [8] = biological target: T3, CaMKIIα 6x hub; assay: Small-angle X-ray scattering, CaMKIIα 6x hub; conditions: CaMKIIα 6x hub 6.7 mg/mL, PIPA 200 μM
How it was run: as §2

CaMKIIα WT hub [9] = biological target: T1, CaMKIIα WT hub; assay: Mass photometry, CaMKIIα WT hub; conditions: CaMKIIα WT hub 100–500 nM, incubated with 200 μM PIPA
CaMKIIα W403L hub [10] = biological target: T2, CaMKIIα W403L hub; assay: Mass photometry, CaMKIIα W403L hub; conditions: CaMKIIα W403L hub 100–500 nM, incubated with 200 μM PIPA
How it was run: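 Mass photometry. The instrument was calibrated with apoferritin, BSA and […]. Purified W403L hub (1.5 mg/mL) was incubated 90 min with 200 μM test compound, then desalted into MES buffer (20 mM MES, 150 mM NaCl, 1 mM DTT, pH 6.0) plus compound. It was diluted to 500, 200 and 100 nM and recorded for 60 s, with a buffer blank before each run. Single-molecule mass histograms were built.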

GHB binding site = conditions: low-affinity; ref Wellendorph et al., 2009; cited from earlier work
[11] = biological target: human CaMKIIα W403L hub domain (human) (UniProt Q9UQM7); assay: mass photometry
SAXS = biological target: the molecule itself; assay: SAXS

Sequence of CaMKIIα holoenzyme (Q9UQM7 whole entry): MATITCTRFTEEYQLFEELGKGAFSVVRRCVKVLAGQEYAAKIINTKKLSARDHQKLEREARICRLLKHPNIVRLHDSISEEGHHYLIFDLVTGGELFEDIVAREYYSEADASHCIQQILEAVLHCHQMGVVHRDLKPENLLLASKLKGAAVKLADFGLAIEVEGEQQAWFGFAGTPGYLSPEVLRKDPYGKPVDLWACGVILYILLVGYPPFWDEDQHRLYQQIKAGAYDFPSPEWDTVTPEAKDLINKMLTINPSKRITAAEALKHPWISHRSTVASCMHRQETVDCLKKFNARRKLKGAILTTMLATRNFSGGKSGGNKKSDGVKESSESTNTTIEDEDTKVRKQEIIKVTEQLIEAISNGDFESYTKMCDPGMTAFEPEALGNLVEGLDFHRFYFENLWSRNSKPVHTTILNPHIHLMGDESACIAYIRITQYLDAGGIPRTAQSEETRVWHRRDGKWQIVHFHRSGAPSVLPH

O=C(O)C1=CC(O)CC1 (stereo not shown) [HOCPCA, 3‐hydroxycyclopent‐1‐enecarboxylic acid, reference compound]
maximum ∆Tm (CaMKIIα WT hub [1]): 11.5 ± 0.6 °C
maximum ∆Tm (CaMKIIα W403L hub [2]): 15.2 ± 1.0 °C
effect on syntide-2 substrate phosphorylation (CaMKIIα holoenzyme): neither of the compounds affected substrate phosphorylation
self-association / oligomeric state of hub (SAXS) (CaMKIIα WT hub [3]): not observed

O=C(O)Cc1cn2nc(-c3ccc(Cl)cc3)ccc2n1 [PIPA, 2‐(6‐(4‐chlorophenyl)imidazo[1,2‐b]pyridazine‐2‐yl)acetic acid]
Kd (CaMKIIα WT hub [4]): 2.9 ± 0.6 µM
Kd (CaMKIIα W403L hub [5]): 2.8 ± 0.13 µM
maximum ∆Tm (CaMKIIα WT hub [1]): 13.04 ± 0.09 °C
maximum ∆Tm less compared to 5-HDC (CaMKIIα WT hub [1]; difference PIPA vs 5-HDC): 10.7 °C
maximum ∆Tm (CaMKIIα W403L hub [2]): 24.5 ± 0.4 °C
IC50 (CaMKIIα 6x hub [6]): 5.01 µM
self-association / oligomeric state of hub (SAXS) (CaMKIIα WT hub [3]): induced self‐association
self-association of hub (SAXS) (CaMKIIα W403L hub [7]): no self‐association was detected
self-association of hub (SAXS) (CaMKIIα 6x hub [8]): no self‐association was detected
molecular weight species (mass photometry) (CaMKIIα WT hub [9]): displayed a shoulder on the main peak around 220 kDa as well as a much larger species at 372 kDa
change in MW (mass photometry) (CaMKIIα W403L hub [10]): did not display any change in MW

CC(=O)O [acetate]
effect on syntide-2 substrate phosphorylation (CaMKIIα holoenzyme): neither of the compounds affected substrate phosphorylation
Ki (GHB binding site): > 100 µM

human CaMKIIα W403L hub domain (from UniProt Q9UQM7 345-475) (domain or fragment)
stoichiometry N [11]: 12

B1: human CaMKIIα wild-type (WT) hub domain (domain or fragment, UniProt Q9UQM7 345-475, looked up)
chain: T1 sequence (Q9UQM7 345-475)
stoichiometry N (SAXS): 12

— publication PMC11400628 (Protein Science : A Publication of the Protein Society, 2024)
